From ChEMBL document CHEMBL3244382, “Structural requirements for antileukemic activity among the naturally occurring and semisynthetic maytansinoids” (J Med Chem, 1978)
In brackets after ≈: the same amount, converted by molar mass. Activity calls are given as the source filed them.

What was measured:
Mus musculus [1] = assay: Toxicity in PS mouse allografted with mouse P388 cells assessed as change in body weight at 12.5 ug/kg relative to control; assay type: organism-based; conditions: in vivo, 0.0125 mg/kg
Procedure, shortened: (§1)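 P388 (PS) leukemia in mice, 6 mice per dose group. Weight change is the difference in grams between treated and control animals. Survivors are recorded on toxicity day, normally 4 days after the first injection.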

Mus musculus [2] = assay: Toxicity in PS mouse allografted with mouse P388 cells assessed as change in body weight at 1.6 ug/kg relative to control; assay type: organism-based; conditions: in vivo, 0.0016 mg/kg; procedure, shortened: as §1
P388 [3] = assay: Antitumor activity against mouse P388 cells allografted in PS mouse assessed as median survival time at 200 ug/kg relative to control; assay type: functional
Procedure, shortened: (§2)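 P388 leukemia (PS) in mice, six mice started per dose group. Read-out is T/C: median survival time of the treated group divided by that of the untreated control group, expressed as a percent. The NIH protocol counts a compound as active when T/C > 125%.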

P388 [4] = assay: Antitumor activity against mouse P388 cells allografted in PS mouse assessed as median survival time at 100 ug/kg relative to control; assay type: functional; procedure, shortened: as §2
Mus musculus [5] = assay: Toxicity in PS mouse allografted with mouse P388 cells assessed as survival at 400 ug/kg after 4 days; assay type: organism-based; conditions: in vivo, 0.4 mg/kg, 96 h
Procedure, shortened: (§3)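 PS (P388) leukemic mice, six started per dose group. Toxicity scored as survivors on the toxicity day over the number of mice started. The toxicity day is normally 4 days after the first injection.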

P388 [6] = assay: Antitumor activity against mouse P388 cells allografted in PS mouse assessed as median survival time at 400 ug/kg relative to control; assay type: functional; procedure, shortened: as §2
Mus musculus [7] = assay: Toxicity in PS mouse allografted with mouse P388 cells assessed as change in body weight at 3.1 ug/kg relative to control; assay type: organism-based; conditions: in vivo, 0.0031 mg/kg; procedure, shortened: as §1
Mus musculus [8] = assay: Toxicity in PS mouse allografted with mouse P388 cells assessed as survival at 25 ug/kg after 4 days; assay type: organism-based; conditions: in vivo, 0.025 mg/kg, 96 h; procedure, shortened: as §3
Mus musculus [9] = assay: Toxicity in PS mouse allografted with mouse P388 cells assessed as change in body weight at 200 ug/kg relative to control; assay type: organism-based; conditions: in vivo, 0.2 mg/kg; procedure, shortened: as §1
Mus musculus [10] = assay: Toxicity in PS mouse allografted with mouse P388 cells assessed as survival at 6.2 ug/kg after 4 days; assay type: organism-based; conditions: in vivo, 0.0062 mg/kg, 96 h; procedure, shortened: as §3
P388 [11] = assay: Antitumor activity against mouse P388 cells allografted in PS mouse assessed as median survival time at 25 ug/kg relative to control; assay type: functional; procedure, shortened: as §2
Tubulin (Homo sapiens) = Tubulin (Homo sapiens) (UniProt P68371+Q9H4B7+P0DPH7+P68366+Q13509+Q71U36+P04350+Q3ZCM7+P07437+P68363+Q9BQE3+Q6PEY2+Q13885+Q9BVA1+Q9BUF5); assay: Inhibition of brain tubulin polymerization (unknown origin) at 37 degC by spectrophotometry
Mus musculus [12] = assay: Toxicity in PS mouse allografted with mouse P388 cells assessed as survival at 12.5 ug/kg after 4 days; assay type: organism-based; conditions: in vivo, 0.0125 mg/kg, 96 h; procedure, shortened: as §3
P388 [13] = assay: Antitumor activity against mouse P388 cells allografted in PS mouse assessed as median survival time at 3.1 ug/kg relative to control; assay type: functional; procedure, shortened: as §2
Mus musculus [14] = assay: Toxicity in PS mouse allografted with mouse P388 cells assessed as survival at 200 ug/kg after 4 days; assay type: organism-based; conditions: in vivo, 0.2 mg/kg, 96 h; procedure, shortened: as §3
Paracentrotus lividus = assay: Antimitotic activity against sea urchin eggs assessed as drug level causing inhibition of mitosis; assay type: functional; conditions: Egg
Mus musculus [15] = assay: Toxicity in PS mouse allografted with mouse P388 cells assessed as survival at 50 ug/kg after 4 days; assay type: organism-based; conditions: in vivo, 0.05 mg/kg, 96 h; procedure, shortened: as §3
P388 [16] = assay: Antitumor activity against mouse P388 cells allografted in PS mouse assessed as median survival time at 1.6 ug/kg relative to control; assay type: functional; procedure, shortened: as §2
Mus musculus [17] = assay: Toxicity in PS mouse allografted with mouse P388 cells assessed as survival at 1.6 ug/kg after 4 days; assay type: organism-based; conditions: in vivo, 0.0016 mg/kg, 96 h; procedure, shortened: as §3
KB = assay: Cytotoxicity against human KB cells; assay type: functional; conditions: read-out: ED50 (the source's name)
P388 [18] = assay: Antitumor activity against mouse P388 cells allografted in PS mouse assessed as median survival time at 50 ug/kg relative to control; assay type: functional; procedure, shortened: as §2
Mus musculus [19] = assay: Toxicity in PS mouse allografted with mouse P388 cells assessed as change in body weight at 25 ug/kg relative to control; assay type: organism-based; conditions: in vivo, 0.025 mg/kg; procedure, shortened: as §1
Mus musculus [20] = assay: Toxicity in PS mouse allografted with mouse P388 cells assessed as change in body weight at 400 ug/kg relative to control; assay type: organism-based; conditions: in vivo, 0.4 mg/kg; procedure, shortened: as §1
P388 [21] = assay: Antitumor activity against mouse P388 cells allografted in PS mouse assessed as median survival time at 6.2 ug/kg relative to control; assay type: functional; procedure, shortened: as §2
Mus musculus [22] = assay: Toxicity in PS mouse allografted with mouse P388 cells assessed as change in body weight at 6.2 ug/kg relative to control; assay type: organism-based; conditions: in vivo, 0.0062 mg/kg; procedure, shortened: as §1
Mus musculus [23] = assay: Toxicity in PS mouse allografted with mouse P388 cells assessed as change in body weight at 50 ug/kg relative to control; assay type: organism-based; conditions: in vivo, 0.05 mg/kg; procedure, shortened: as §1
Mus musculus [24] = assay: Toxicity in PS mouse allografted with mouse P388 cells assessed as survival at 100 ug/kg after 4 days; assay type: organism-based; conditions: in vivo, 0.1 mg/kg, 96 h; procedure, shortened: as §3
P388 [25] = assay: Antitumor activity against mouse P388 cells allografted in PS mouse assessed as median survival time at 12.5 ug/kg relative to control; assay type: functional; procedure, shortened: as §2
Mus musculus [26] = assay: Toxicity in PS mouse allografted with mouse P388 cells assessed as change in body weight at 100 ug/kg relative to control; assay type: organism-based; conditions: in vivo, 0.1 mg/kg; procedure, shortened: as §1
Mus musculus [27] = assay: Toxicity in PS mouse allografted with mouse P388 cells assessed as survival at 3.1 ug/kg after 4 days; assay type: organism-based; conditions: in vivo, 0.0031 mg/kg, 96 h; procedure, shortened: as §3

Structure (SMILES) | Activity (Mus musculus [1]) | Activity (Mus musculus [2]) | T/C (P388 [3]) | T/C (P388 [4]) | Activity (Mus musculus [5]) | T/C (P388 [6]) | Activity (Mus musculus [7]) | Activity (Mus musculus [8]) | Activity (Mus musculus [9]) | Activity (Mus musculus [10]) | T/C (P388 [11]) | inhibition (Tubulin (Homo sapiens)) | Activity (Mus musculus [12]) | T/C (P388 [13]) | Activity (Mus musculus [14]) | Activity (Paracentrotus lividus) | Activity (Mus musculus [15]) | T/C (P388 [16]) | Activity (Mus musculus [17]) | EC50 (KB) | further results
CCCS[C@]12C[C@H](OC(=O)N1)[C@@H](C)[C@@H]1O[C@@]1(C)[C@@H](OC(=O)[C@H](C)N(C)C(=O)C(C)C)CC(=O)N(C)c1cc(cc(OC)c1Cl)C/C(C)=C/C=C/[C@H]2OC | 0.6 g | 0.8 g | 151% | 127% | Non-toxic | 151% | 0.6 g | Non-toxic | -2.4 g | Non-toxic | 101% | Active | Non-toxic | 97% | Non-toxic | 1 ×10⁻⁸ mol/L | Non-toxic | 100% | Non-toxic | 0.31 ng/mL (≈ 0.398 nM) | T/C (P388 [18]): 118%; Activity (Mus musculus [19]): 0.7 g; Activity (Mus musculus [20]): 0.6 g; T/C (P388 [21]): <80%; Activity (Mus musculus [22]): -0.1 g; Activity (Mus musculus [23]): 0.4 g; Activity (Mus musculus [24]): Non-toxic; T/C (P388 [25]): 95%; Activity (Mus musculus [26]): -1.6 g; Activity (Mus musculus [27]): Non-toxic
COc1cc2cc(c1Cl)N(C)C(=O)C[C@H](OC(=O)[C@H](C)N(C)C(=O)C(C)C)[C@]1(C)O[C@H]1[C@H](C)[C@@H]1C[C@@](OC)(NC(=O)O1)[C@H](OC)/C=C/C=C(\C)C2 | -2.1 g | -1.8 g | 100% | 99% | Non-toxic | 136% | -1.1 g | Non-toxic | -0.9 g | Non-toxic | 96% | Active | Non-toxic | 99% | Non-toxic | 1 ×10⁻⁸ mol/L | Non-toxic | 101% | Non-toxic | 0.16 ng/mL (≈ 0.218 nM) | T/C (P388 [18]): 99%; Activity (Mus musculus [19]): -0.5 g; Activity (Mus musculus [20]): -3 g; T/C (P388 [21]): 100%; Activity (Mus musculus [22]): -0.6 g; Activity (Mus musculus [23]): -2 g; Activity (Mus musculus [24]): Non-toxic; T/C (P388 [25]): 99%; Activity (Mus musculus [26]): -1 g; Activity (Mus musculus [27]): Non-toxic
